Laboratory results published in ChEMBL document CHEMBL3244174, “Synthesis and biological activity of some new furan quaternary salts” (J Med Chem, 1977).
Values after ≈ are worked out from the molar mass of the structure shown.

Experiments:
[1] = tested on: Candida albicans; assay: Antifungal activity against Candida albicans SKF 2270 assessed as growth inhibition by agar dilution method; assay type: functional
[2] = tested on: Cryptococcus neoformans; assay: Antifungal activity against Cryptococcus neoformans 103 assessed as growth inhibition by agar dilution method; assay type: functional
[3] = tested on: Trichophyton rubrum; assay: Antifungal activity against Trichophyton rubrum 252 CSTM assessed as growth inhibition by agar dilution method; assay type: functional
[4] = tested on: Microsporum canis; assay: Antifungal activity against Microsporum canis VM-200 USPHS assessed as growth inhibition by agar dilution method; assay type: functional
[5] = tested on: Nannizzia gypsea; assay: Antifungal activity against Microsporum gypseum 153 CSTM assessed as growth inhibition by agar dilution method; assay type: functional
[6] = tested on: Histoplasma capsulatum; assay: Antifungal activity against Histoplasma capsulatum RNSH Hi-70 1/2 assessed as growth inhibition by agar dilution method; assay type: functional
[7] = tested on: Staphylococcus aureus; assay: Antibacterial activity against Staphylococcus aureus ATCC 6538 assessed as growth inhibition after 24 hrs by dilution tube method; assay type: functional; conditions: ATCC 6538, 24 h
Procedure, shortened: (§1)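 Broth tube dilution in Tryptone Soya Broth, duplicate tubes at each concentration. MIC (μg/ml) was the highest dilution preventing visible growth. Nitrofurantoin run under the same conditions.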

[8] = tested on: Enterococcus faecalis; assay: Antibacterial activity against Streptococcus faecalis ATCC 10541 assessed as growth inhibition after 24 hrs by dilution tube method; assay type: functional; conditions: ATCC 10541, 24 h; procedure, shortened: as §1
[9] = tested on: Pseudomonas aeruginosa; assay: Antibacterial activity against Pseudomonas aeruginosa ATCC 10145 assessed as growth inhibition after 24 hrs by dilution tube method; assay type: functional; conditions: ATCC 10145, 24 h; procedure, shortened: as §1
[10] = tested on: Klebsiella pneumoniae; assay: Antibacterial activity against Klebsiella pneumoniae ATCC 10031 assessed as growth inhibition after 24 hrs by dilution tube method; assay type: functional; conditions: ATCC 10031, 24 h; procedure, shortened: as §1
[11] = tested on: Salmonella typhi; assay: Antibacterial activity against Salmonella typhi 115 assessed as growth inhibition after 24 hrs by dilution tube method; assay type: functional, Salmonella enterica subsp. enterica serovar Typhi; conditions: Salmonella enterica, 115, 24 h
Procedure, shortened: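 Dilution tube method in Tryptone Soya Broth; MIC (μg/ml) taken as highest dilution preventing visible growth; duplicates at every concentration; nitrofurantoin reference run under same conditions.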

[12] = tested on: Agrobacterium tumefaciens; assay: Antibacterial activity against Agrobacterium tumefaciens NRRL B-36 assessed as growth inhibition after 24 hrs by dilution tube method; assay type: functional; conditions: NRRL B-36, 24 h; procedure, shortened: as §1
[13] = tested on: Escherichia coli; assay: Antibacterial activity against Escherichia coli 114 assessed as growth inhibition after 24 hrs by dilution tube method; assay type: functional; conditions: Escherichia coli, 114, 24 h; procedure, shortened: as §1
[14] = tested on: Mycobacterium tuberculosis; assay: Antibacterial activity against Mycobacterium tuberculosis H37Rv assessed as growth inhibition by serial dilution method; assay type: functional
Procedure, shortened: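 M. tuberculosis H37Rv maintained on Lowenstein–Jensen medium; tested in Youman's medium by serial dilution.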

[15] = tested on: Trichophyton mentagrophytes; assay: Antifungal activity against Trichophyton mentagrophytes A-280 USPHS assessed as growth inhibition by agar dilution method; assay type: functional

SMILES	MIC [1] [µg/mL]	MIC [2] [µg/mL]	MIC [3] [µg/mL]	MIC [4] [µg/mL]	MIC [5] [µg/mL]	MIC [6] [µg/mL]	MIC [7] [µg/mL]	MIC [8] [µg/mL]	MIC [9] [µg/mL]	MIC [10] [µg/mL]	MIC [11] [µg/mL]	MIC [12] [µg/mL]	MIC [13] [µg/mL]	MIC [14] [µg/mL]	MIC [15] [µg/mL]
C[N+](C)(CCCCCCCCCCOc1c(Br)cc(Br)cc1Br)Cc1ccc([N+](=O)[O-])o1.[Br-]	> 200	4	> 200	> 200	> 200	> 200	2	4	3	4	> 200	10	> 200	7.5	–
Cc1cc(OCCCCCC[N+](C)(C)Cc2ccc([N+](=O)[O-])o2)c(C(C)C)cc1Cl.[Br-]	> 200	25	200	100	> 200	> 200	> 200	> 200	> 200	> 200	> 200	> 200	> 200	–	> 200
O=C1CN(/N=C/c2ccc([N+](=O)[O-])o2)C(=O)N1 [NITROFURANTOIN]	–	–	–	–	–	–	25 (≈ 105 µM)	100 (≈ 420 µM)	2.5 (≈ 10.5 µM)	5 (≈ 21 µM)	25 (≈ 105 µM)	25 (≈ 105 µM)	25 (≈ 105 µM)	–	–
C[N+](C)(CCCCOc1ccc(Cl)cc1)Cc1ccc(Br)o1.[Br-]	> 200	> 200	> 200	> 200	> 200	> 200	100	100	50	100	100	100	100	–	> 200
C[N+](C)(CCCCOc1ccc(Cl)cc1)Cc1ccc([N+](=O)[O-])o1.[Br-]	> 200	> 200	> 200	> 200	> 200	> 200	100	> 200	100	100	> 200	> 200	> 200	–	> 200
C[N+](C)(CCCCOc1ccccc1Cl)Cc1ccc(Br)o1.[Br-]	> 200	> 200	> 200	> 200	> 200	> 200	100	> 200	100	100	> 200	> 200	> 200	–	> 200
C[N+](C)(CCCCCOc1ccc(Cl)cc1)Cc1ccc(Br)o1.[Br-]	> 200	> 200	> 200	100	> 200	> 200	50	100	25	50	> 200	> 200	> 200	–	> 200
Cc1cc(OCCCCCCCCCC[N+](C)(C)Cc2ccc(Br)o2)c(C(C)C)cc1Cl.[Br-]	> 200	100	> 200	100	> 200	100	25	50	25	–	> 200	> 200	> 200	–	–
C[N+](C)(CCCCOc1ccccc1Cl)Cc1ccc([N+](=O)[O-])o1.[Br-]	> 200	> 200	> 200	> 200	> 200	> 200	100	> 200	100	100	> 200	> 200	> 200	–	> 200
Cc1cc(OCCCCCCCCCC[N+](C)(C)Cc2ccc([N+](=O)[O-])o2)c(C(C)C)cc1Cl.Cc1ccc(S(=O)(=O)[O-])cc1	> 200	100	> 200	> 200	> 200	> 200	200	100	50	200	> 200	–	> 200	25	200
C[N+](C)(CCCCCOc1ccccc1Cl)Cc1ccc(Br)o1.[Br-]	> 200	> 200	> 200	> 200	> 200	> 200	50	> 200	50	100	> 200	> 200	> 200	–	> 200
C[C@@H]1[C@H](O)[C@@H](C)/C=C/C=C/C=C/C=C/C=C/C=C/C=C/[C@H](O[C@@H]2O[C@H](C)[C@@H](O)[C@H](N)[C@@H]2O)C[C@@H]2O[C@](O)(C[C@@H](O)C[C@@H](O)[C@H](O)CC[C@@H](O)C[C@@H](O)CC(=O)O[C@H]1C)C[C@H](O)[C@H]2C(=O)O [AMPHOTERICIN B]	2.5 (≈ 2.71 µM)	–	10 (≈ 10.8 µM)	5 (≈ 5.41 µM)	10 (≈ 10.8 µM)	0.5 (≈ 0.541 µM)	–	–	–	–	–	–	–	–	10 (≈ 10.8 µM)
C[N+](C)(CCCCCOc1ccc(Cl)cc1Cl)Cc1ccc(Br)o1.[Br-]	> 200	50	> 200	50	> 200	100	25	50	10	25	> 200	50	> 200	–	> 200
C[N+](C)(CCCCCCCCCCCCOc1c(Br)cc(Br)cc1Br)Cc1ccc([N+](=O)[O-])o1.[Br-]	> 200	200	> 200	> 200	–	> 200	200	200	50	200	> 200	> 200	–	100	> 200
C[N+](C)(CCOc1c(Br)cc(Br)cc1Br)Cc1ccc(Br)o1.[Br-]	> 200	50	> 200	100	> 200	100	25	25	25	25	> 200	100	> 200	–	100
